Assay results published in ChEMBL document CHEMBL1240327, “Small molecules enhance autophagy and reduce toxicity in Huntington's disease models” (Nat Chem Biol, 2007).
The source made the active and inactive calls.

What was measured:
[1] = system: Saccharomyces cerevisiae; test: Inhibition of 50 nM rapamycin-mediated cytostatic effect in yeast BY4742 after 48 to 96 hrs; assay type: functional, organism-based
[2] = system: Saccharomyces cerevisiae; test: Inhibition of rapamycin-mediated cytostatic effect in yeast RM11-1a after 48 to 96 hrs; assay type: functional
[3] = system: Saccharomyces bayanus; test: Inhibition of rapamycin-mediated cytostatic effect in Saccharomyces bayanus after 48 to 96 hrs; assay type: functional
[4] = system: Saccharomyces mikatae; test: Inhibition of rapamycin-mediated cytostatic effect in Saccharomyces mikatae after 48 to 96 hrs; assay type: functional
[5] = system: Saccharomyces paradoxus; test: Inhibition of rapamycin-mediated cytostatic effect in Saccharomyces paradoxus after 48 to 96 hrs; assay type: functional
[6] = system: PC-12; test: Enhancement of autophagy in rat PC12 cells assessed as decrease in alpha-synuclein A53T mutant level at 43 uM by immunoblotting; assay type: functional, cell-based
In short: (§1)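 Stable PC12 line with doxycycline-inducible HA-tagged A53T α-synuclein; induced with 1 μg/ml doxycycline for 48 h, then doxycycline removed. Compounds added during the 24 h switch-off period, from 5 mg ml⁻¹ DMSO stock diluted 1:20000, 1:4000 or 1:400. HA immunoblot, densitometry relative to actin; control set to 100 %; three independent experiments, factorial ANOVA.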

[7] = Cytotoxicity against african green monkey COS7 cells at 47 uM after 24 hrs by FACS analysis; assay type: cell-based; settings: chlorocebus aethiops, cos-7, 24 h
[8] = target: Huntingtin (Homo sapiens) (UniProt P42858); test: Inhibition of EGFP-tagged huntingtin aggregation expressed in african green monkey COS7 cells at 47 uM after 48 hrs by […]; assay type: cell-based; settings: COS-7
[9] = target: Huntingtin (Homo sapiens) (UniProt P42858); test: Inhibition of EGFP-tagged huntingtin expressed in african green monkey COS7 cells assessed as protection against protein-induced cell death at 47 uM after 48 hrs by Western blot analysis; assay type: cell-based; settings: COS-7
[10] = target: Huntingtin (Mus musculus) (UniProt P42859); test: Inhibition of EGFP-tagged huntingtin aggregation in MEF harboring Atg5 gene at 47 uM after 48 hrs by Western blot analysis
[11] = target: Huntingtin (Mus musculus) (UniProt P42859); test: Inhibition of EGFP-tagged huntingtin aggregation in Atg5-deficient MEF at 47 uM after 48 hrs by Western blot analysis
[12] = system: HeLa; test: Induction of autophagy in human HeLa cells harboring MAP1LC3 gene at 47 uM after 24 hrs by DAPI staining-based fluorescence microscopy; assay type: functional, cell-based
In short: (§2)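 Stable EGFP-LC3 HeLa cells treated 24 h. EGFP-positive autophagic vesicles were imaged by confocal microscopy with DAPI nuclear counterstain.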

[13] = system: HeLa; test: Increase in MAP1LC3 level in bafilomycin A1-treated human HeLa cells at 47 uM treated fro 24 hrs before bafilomycin A1 challenge by immunoblotting analysis; assay type: functional, cell-based
In short: (§3)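 HeLa cells stably expressing EGFP-LC3 were pretreated with compound for 24 h, then given 200 nM bafilomycin A1 for 4 h. EGFP-LC3-II was measured by anti-EGFP immunoblot with densitometry relative to actin, from three independent experiments.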

[14] = system: Drosophila melanogaster; test: Neuroprotective activity in Drosophila melanogaster Huntington's disease model harboring huntington protein mutant assessed as protection against neurodegeneration at 100 uM; assay type: functional, organism-based
[15] = system: Drosophila melanogaster; test: Toxicity against Drosophila melanogaster Huntington's disease model at 100 uM; assay type: organism-based; settings: in vivo
[16] = target: Serine/threonine-protein kinase mTOR (Homo sapiens) (UniProt P42345); test: Inhibition of mTOR phosphorylation expressed in african green monkey COS7 cells at 47 uM by Western blot analysis; assay type: cell-based; settings: COS-7
[17] = system: COS-7; test: Effect on ATg6 level in african green monkey COS7 cells at 47 uM after 24 hrs by immunoblotting; assay type: functional, cell-based; settings: Chlorocebus aethiops
[18] = system: COS-7; test: Effect on ATg5 level in african green monkey COS7 cells at 47 uM after 24 hrs by immunoblotting; assay type: functional, cell-based; settings: Chlorocebus aethiops
[19] = system: COS-7; test: Effect on ATg7 level in african green monkey COS7 cells at 47 uM after 24 hrs by immunoblotting; assay type: functional, cell-based; settings: Chlorocebus aethiops
[20] = system: COS-7; test: Effect on ATg12 level in african green monkey COS7 cells at 47 uM after 24 hrs by immunoblotting; assay type: functional, cell-based; settings: Chlorocebus aethiops
[21] = system: COS-7; test: Increase in conjugated Atg12-Atg5 level in african green monkey COS7 cells at 47 uM after 24 hrs by immunoblotting; assay type: functional, cell-based; settings: Chlorocebus aethiops
[22] = system: HeLa; test: Inhibition of proteasome activity in human HeLa cells assessed as induction of ubiquitinG76V-EGFP reporter level at 47 uM after 24 hrs by immunoblotting
[23] = system: PC-12; test: Enhancement of rapamycin-induced clearance of alpha-synuclein A53T mutant protein in rat PC12 cells at 47 uM after 8 hrs by immunoblotting; assay type: functional, cell-based
In short: (§4)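 Inducible PC12 A53T α-synuclein line (1 μg/ml doxycycline, 48 h, then switched off). Compound given alone or with 0.2 μM rapamycin over an 8 h switch-off period. Read-out is anti-HA immunoblot with densitometry relative to actin, n=3, control as 100 %.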

[24] = target: Huntingtin (Homo sapiens) (UniProt P42858); test: Inhibition of EGFP-tagged huntingtin aggregation expressed in african green monkey COS7 cells at 47 uM after 24 hrs by […] in presence of 0.2 uM rapamycin; assay type: cell-based; settings: COS-7
[25] = system: Saccharomyces cerevisiae; test: Enhancement of 20 nM rapamycin-mediated cytostatic effect in yeast BY4742 after 48 to 96 hrs; assay type: functional, organism-based
[26] = system: Saccharomyces cerevisiae; test: Enhancement of rapamycin-mediated cytostatic effect in yeast RM11-1a after 48 to 96 hrs; assay type: functional
[27] = system: Saccharomyces bayanus; test: Enhancement of rapamycin-mediated cytostatic effect in Saccharomyces bayanus after 48 to 96 hrs; assay type: functional
[28] = system: Saccharomyces mikatae; test: Enhancement of rapamycin-mediated cytostatic effect in Saccharomyces mikatae after 48 to 96 hrs; assay type: functional
[29] = system: Saccharomyces paradoxus; test: Enhancement of rapamycin-mediated cytostatic effect in Saccharomyces paradoxus after 48 to 96 hrs; assay type: functional
[30] = system: PC-12; test: Enhancement of autophagy in rat PC12 cells assessed as decrease in alpha-synuclein A53T mutant level at 5 mg/ml by densitometry; assay type: functional, cell-based; in short: as §1
[31] = system: PC-12; test: Enhancement of autophagy in rat PC12 cells assessed as decrease in alpha-synuclein A53T mutant level at 47 uM by immunoblotting; assay type: functional, cell-based; in short: as §1
[32] = Cytotoxicity against african green monkey COS7 cells at 43 uM after 24 hrs by FACS analysis; assay type: cell-based; settings: chlorocebus aethiops, cos-7, 24 h
[33] = target: Huntingtin (Homo sapiens) (UniProt P42858); test: Inhibition of EGFP-tagged huntingtin aggregation expressed in african green monkey COS7 cells at 43 uM after 48 hrs by […]; assay type: cell-based; settings: COS-7
[34] = target: Huntingtin (Homo sapiens) (UniProt P42858); test: Inhibition of EGFP-tagged huntingtin expressed in african green monkey COS7 cells assessed as protection against protein-induced cell death at 43 uM after 48 hrs […]; assay type: cell-based; settings: COS-7
In short: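 COS-7 cells transfected 4 h with EGFP-tagged huntingtin exon 1 (74 polyQ), then treated for 48 h. About 200 EGFP-positive cells were scored by fluorescence microscopy for aggregates; DAPI-stained nuclei with apoptotic morphology were counted as dead. Triplicate, scorer blinded. Results given as odds ratios vs DMSO (set to 1) with 95 % CI by logistic regression.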

[35] = target: Huntingtin (Mus musculus) (UniProt P42859); test: Inhibition of EGFP-tagged huntingtin aggregation in MEF harboring Atg5 gene at 43 uM after 48 hrs by Western blot analysis
[36] = target: Huntingtin (Mus musculus) (UniProt P42859); test: Inhibition of EGFP-tagged huntingtin aggregation in Atg5-deficient MEF at 43 uM after 48 hrs by […]
[37] = system: HeLa; test: Induction of autophagy in human HeLa cells harboring MAP1LC3 gene at 43 uM after 24 hrs by DAPI staining-based fluorescence microscopy; assay type: functional, cell-based; in short: as §2
[38] = system: HeLa; test: Increase in MAP1LC3 level in bafilomycin A1-treated human HeLa cells at 43 uM treated fro 24 hrs before bafilomycin A1 challenge by immunoblotting analysis; assay type: functional, cell-based; in short: as §3
[39] = system: Drosophila melanogaster; test: Neuroprotective activity in Drosophila melanogaster Huntington's disease model harboring huntington protein mutant assessed as protection against neurodegeneration at 200 uM; assay type: functional, organism-based
[40] = system: Drosophila melanogaster; test: Toxicity against Drosophila melanogaster Huntington's disease model at 200 uM; assay type: organism-based; settings: in vivo
[41] = target: Serine/threonine-protein kinase mTOR (Homo sapiens) (UniProt P42345); test: Inhibition of mTOR phosphorylation expressed in african green monkey COS7 cells at 43 uM by Western blot analysis; assay type: cell-based; settings: COS-7
[42] = system: COS-7; test: Effect on ATg6 level in african green monkey COS7 cells at 43 uM after 24 hrs by immunoblotting; assay type: functional, cell-based; settings: Chlorocebus aethiops
[43] = system: COS-7; test: Effect on ATg5 level in african green monkey COS7 cells at 43 uM after 24 hrs by immunoblotting; assay type: functional, cell-based; settings: Chlorocebus aethiops
[44] = system: COS-7; test: Effect on ATg7 level in african green monkey COS7 cells at 43 uM after 24 hrs by immunoblotting; assay type: functional, cell-based; settings: Chlorocebus aethiops
[45] = system: COS-7; test: Effect on ATg12 level in african green monkey COS7 cells at 43 uM after 24 hrs by immunoblotting; assay type: functional, cell-based; settings: Chlorocebus aethiops
[46] = system: COS-7; test: Increase in conjugated Atg12-Atg5 level in african green monkey COS7 cells at 43 uM after 24 hrs by immunoblotting; assay type: functional, cell-based; settings: Chlorocebus aethiops
[47] = system: HeLa; test: Inhibition of proteasome activity in human HeLa cells assessed as induction of ubiquitinG76V-EGFP reporter level at 43 uM after 24 hrs by immunoblotting
[48] = system: PC-12; test: Enhancement of rapamycin-induced clearance of alpha-synuclein A53T mutant protein in rat PC12 cells at 43 uM after 8 hrs by immunoblotting; assay type: functional, cell-based; in short: as §4
[49] = target: Huntingtin (Homo sapiens) (UniProt P42858); test: Inhibition of EGFP-tagged huntingtin aggregation expressed in african green monkey COS7 cells at 43 uM after 24 hrs by […] in presence of 0.2 uM rapamycin; assay type: cell-based; settings: COS-7

Huntingtin (Homo sapiens), sequence (P42858 whole entry): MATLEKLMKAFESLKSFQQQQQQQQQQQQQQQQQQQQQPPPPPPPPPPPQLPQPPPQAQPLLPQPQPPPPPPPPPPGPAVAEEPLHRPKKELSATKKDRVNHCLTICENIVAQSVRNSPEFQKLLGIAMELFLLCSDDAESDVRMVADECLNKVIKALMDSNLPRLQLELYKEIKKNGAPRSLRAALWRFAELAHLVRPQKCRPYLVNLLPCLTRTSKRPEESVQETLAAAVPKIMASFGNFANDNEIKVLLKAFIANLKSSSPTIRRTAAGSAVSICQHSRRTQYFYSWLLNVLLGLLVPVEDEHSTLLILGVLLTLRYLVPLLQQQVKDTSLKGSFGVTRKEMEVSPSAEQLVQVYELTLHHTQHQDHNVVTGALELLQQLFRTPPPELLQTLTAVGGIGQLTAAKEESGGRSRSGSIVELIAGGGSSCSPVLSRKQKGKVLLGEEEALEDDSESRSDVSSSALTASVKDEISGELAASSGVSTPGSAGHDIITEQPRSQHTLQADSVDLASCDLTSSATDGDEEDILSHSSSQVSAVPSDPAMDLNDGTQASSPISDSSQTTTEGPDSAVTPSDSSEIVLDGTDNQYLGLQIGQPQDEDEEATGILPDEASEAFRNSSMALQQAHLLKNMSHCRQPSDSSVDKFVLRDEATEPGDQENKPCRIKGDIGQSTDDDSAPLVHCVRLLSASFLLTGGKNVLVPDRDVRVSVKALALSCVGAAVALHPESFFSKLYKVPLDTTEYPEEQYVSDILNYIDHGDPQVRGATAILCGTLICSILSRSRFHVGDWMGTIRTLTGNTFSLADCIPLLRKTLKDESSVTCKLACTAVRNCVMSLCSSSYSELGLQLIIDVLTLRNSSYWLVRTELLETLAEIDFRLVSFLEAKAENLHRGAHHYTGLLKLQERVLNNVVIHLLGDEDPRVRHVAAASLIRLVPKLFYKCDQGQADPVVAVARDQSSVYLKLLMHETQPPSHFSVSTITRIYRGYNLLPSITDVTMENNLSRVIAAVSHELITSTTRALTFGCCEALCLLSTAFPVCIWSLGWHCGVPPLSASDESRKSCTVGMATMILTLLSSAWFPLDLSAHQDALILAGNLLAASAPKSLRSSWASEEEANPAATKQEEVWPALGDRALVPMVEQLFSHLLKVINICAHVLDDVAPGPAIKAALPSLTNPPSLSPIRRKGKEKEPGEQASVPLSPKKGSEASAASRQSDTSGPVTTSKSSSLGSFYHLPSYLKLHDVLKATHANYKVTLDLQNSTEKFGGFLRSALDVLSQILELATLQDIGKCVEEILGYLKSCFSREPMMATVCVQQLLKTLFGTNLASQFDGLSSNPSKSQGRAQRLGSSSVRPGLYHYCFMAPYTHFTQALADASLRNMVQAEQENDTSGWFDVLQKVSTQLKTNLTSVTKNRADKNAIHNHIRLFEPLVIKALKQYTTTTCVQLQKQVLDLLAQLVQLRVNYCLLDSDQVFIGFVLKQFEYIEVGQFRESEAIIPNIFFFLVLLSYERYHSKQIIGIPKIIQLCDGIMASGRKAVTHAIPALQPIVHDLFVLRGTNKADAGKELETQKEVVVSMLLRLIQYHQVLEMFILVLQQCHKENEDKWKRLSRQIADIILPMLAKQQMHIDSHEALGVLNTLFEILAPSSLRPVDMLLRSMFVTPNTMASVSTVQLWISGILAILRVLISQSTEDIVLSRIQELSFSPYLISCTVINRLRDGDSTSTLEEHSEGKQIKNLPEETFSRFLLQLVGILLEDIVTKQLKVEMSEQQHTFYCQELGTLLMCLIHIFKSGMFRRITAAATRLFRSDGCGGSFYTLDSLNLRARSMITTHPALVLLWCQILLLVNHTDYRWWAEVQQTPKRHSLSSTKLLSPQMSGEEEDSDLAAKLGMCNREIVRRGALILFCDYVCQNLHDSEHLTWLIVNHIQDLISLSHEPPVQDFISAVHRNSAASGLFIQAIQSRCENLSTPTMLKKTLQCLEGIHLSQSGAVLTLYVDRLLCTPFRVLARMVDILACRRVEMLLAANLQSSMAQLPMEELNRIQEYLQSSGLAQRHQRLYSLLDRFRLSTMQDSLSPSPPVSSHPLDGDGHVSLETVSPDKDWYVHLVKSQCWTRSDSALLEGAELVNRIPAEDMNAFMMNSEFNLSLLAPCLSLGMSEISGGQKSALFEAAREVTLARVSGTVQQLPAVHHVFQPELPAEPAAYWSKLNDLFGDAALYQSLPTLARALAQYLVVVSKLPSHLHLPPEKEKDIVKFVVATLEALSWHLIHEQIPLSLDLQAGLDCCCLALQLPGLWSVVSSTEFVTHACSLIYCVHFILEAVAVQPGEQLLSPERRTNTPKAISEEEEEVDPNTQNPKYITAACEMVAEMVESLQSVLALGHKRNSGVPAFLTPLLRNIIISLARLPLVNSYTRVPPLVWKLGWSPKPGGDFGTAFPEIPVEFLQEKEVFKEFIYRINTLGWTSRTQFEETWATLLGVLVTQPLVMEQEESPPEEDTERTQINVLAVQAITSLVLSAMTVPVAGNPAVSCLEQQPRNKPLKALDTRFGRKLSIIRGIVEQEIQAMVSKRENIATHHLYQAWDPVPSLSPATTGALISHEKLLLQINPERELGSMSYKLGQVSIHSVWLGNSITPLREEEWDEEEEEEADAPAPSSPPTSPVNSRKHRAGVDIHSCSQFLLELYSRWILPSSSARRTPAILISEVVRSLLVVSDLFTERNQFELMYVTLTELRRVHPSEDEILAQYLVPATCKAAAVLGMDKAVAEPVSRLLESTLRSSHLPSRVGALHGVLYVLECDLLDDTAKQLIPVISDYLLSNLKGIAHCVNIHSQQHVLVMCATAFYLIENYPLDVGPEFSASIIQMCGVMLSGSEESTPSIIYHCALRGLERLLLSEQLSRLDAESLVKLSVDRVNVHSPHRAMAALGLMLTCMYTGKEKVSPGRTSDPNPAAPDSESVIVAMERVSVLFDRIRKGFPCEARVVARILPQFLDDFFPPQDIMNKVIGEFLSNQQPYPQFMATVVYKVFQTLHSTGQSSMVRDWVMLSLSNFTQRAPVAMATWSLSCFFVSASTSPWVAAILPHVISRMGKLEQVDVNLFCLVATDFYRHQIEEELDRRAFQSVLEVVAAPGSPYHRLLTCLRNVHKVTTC

S=C(S)OC1CC2CC1C1CCCC21 (centres undefined)
0.412 µM: EC50 [1]
active: inhibition [2] | inhibition [3] | inhibition [4] | inhibition [5]

C=CCNc1ncnc2ccc(Br)cc12
active: Activity [6] | inhibition [8] | inhibition [9] | Activity [12] | Activity [13] | Activity [14] | Activity [23] | inhibition [24] | Activity [26] | Activity [27] | Activity [28] | Activity [29] | Activity [30] | Activity [31]
inactive: inhibition [10] | inhibition [11] | inhibition [16] | Activity [17] | Activity [18] | Activity [19] | Activity [20] | Activity [21] | inhibition [22]
Non-toxic: Activity [7] | Activity [15]
> 50 µM: EC50 [25]

C/C(=C/C(=O)c1ccc(Cl)cc1)Nc1cccc(O)c1
active: Activity [6] | inhibition [33] | inhibition [34] | inhibition [35] | inhibition [36] | Activity [37] | Activity [38] | Activity [39] | Activity [48] | inhibition [49] | Activity [26] | Activity [27] | Activity [28] | Activity [29] | Activity [30] | Activity [31]
inactive: inhibition [10] | inhibition [11] | inhibition [41] | Activity [42] | Activity [43] | Activity [44] | Activity [45] | Activity [46] | inhibition [47]
Non-toxic: Activity [32] | Activity [40]
17.4 µM: EC50 [25]
